Measured values: ChEMBL document CHEMBL4251558, “Synthesis and preliminary antiproliferative activity of new pteridin-7(8H)-one derivatives” (Eur J Med Chem, 2018)

tested on: ECa-109 cell line; assay: Antiproliferative activity against human EC109 cells assessed as decrease in cell viability after 48 hrs by MTT assay; assay type: functional, cell-based; details: ECa-109, 48 h
Method in brief: (§1)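 Cells in exponential growth seeded at 3000 per well and allowed 24 h. Medium then replaced with fresh medium holding a range of compound concentrations, followed by 48 h incubation. Viability read by MTT at 570 nm. IC50 is the concentration giving 50% inhibition of proliferation, reported as mean ± SD of three independent experiments.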

**Q.** Which IC50 does the source give for `CCCSc1nc(Nc2ccccc2OC)c2ncc(=O)n(Cc3ccccc3)c2n1` here?
**A.** > 64 µM

**Q.** `CCCSc1nc(NC2CC2)c2ncc(=O)n(Cc3ccccc3)c2n1` was tested. Which IC50 did it give?
**A.** 29.7 µM

tested on: MKN-45; assay: Antiproliferative activity against human MKN45 cells assessed as decrease in cell viability after 48 hrs by MTT assay; assay type: functional, cell-based; details: MKN-45, 48 h; method in brief: as §1

**Q.** For `CCCSc1nc(Nc2ccccc2OC)c2ncc(=O)n(Cc3ccccc3)c2n1`, which IC50 is on record?
**A.** 14.7 µM

**Q.** `CCCSc1nc(NC2CC2)c2ncc(=O)n(Cc3ccccc3)c2n1` was tested. Which IC50 did it give?
**A.** 23.3 µM

tested on: MGC-803; assay: Antiproliferative activity against human MGC803 cells assessed as decrease in cell viability after 48 hrs by MTT assay; assay type: functional, cell-based; details: MGC-803, 48 h; method in brief: as §1

**Q.** Which IC50 does the source give for `CCCSc1nc(Nc2ccccc2OC)c2ncc(=O)n(Cc3ccccc3)c2n1` here?
**A.** 19.4 µM

**Q.** How did the IC50 turn out when `CCCSc1nc(NC2CC2)c2ncc(=O)n(Cc3ccccc3)c2n1` was run?
**A.** 43.7 µM

tested on: NCI-H1650; assay: Antiproliferative activity against human NCI-H1650 cells assessed as decrease in cell viability after 48 hrs by MTT assay; assay type: functional, cell-based; details: NCI-H1650, 48 h; method in brief: as §1

**Q.** How did the IC50 turn out when `CCCSc1nc(Nc2ccccc2OC)c2ncc(=O)n(Cc3ccccc3)c2n1` was run?
**A.** 51.8 µM

**Q.** How did the IC50 turn out when `CCCSc1nc(NC2CC2)c2ncc(=O)n(Cc3ccccc3)c2n1` was run?
**A.** > 64 µM
